PTEN del growth = PTEN-deleted cell growth suppression; HCT116 PTEN-null viability, CellTiter-Glo, 60 h; hits give low values; viability, % at 10 µM; 140,000 tested, 1.2% active; AID 827;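 active = viability at or below a set limit, 4 SD under the median of all tested compounds, cut at about 3.7% in these data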;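 note: PTEN knockout HCT116 line with beta catenin targeted HCT116 as companion control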
Phagocyt inh = inhibitors of macrophage phagocytosis. inhibition, % at 5 µM. AID 1029. J774A.1 macrophage IgG-bead phagocytosis, imaging. 110,000 tested, 0.07% active;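 active = inhibition above the mean of the plate negative controls plus 5 SD, cut at about 13% in these data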;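 note: phagocytic index as fraction of beads internalized from green versus red external bead signal; plate controls were DMSO negative control for no effect and cytochalasin-D positive control for full effect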
H69AR growth 86K = growth inhibitors of human H69AR lung tumor cells. H69AR lung tumor viability, ATP luminescence, 72 h; hits give low values. viability, % at 10 µM. 85,000 tested, 6% active;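 active = viability at or below 40%; inactive = viability above 40%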;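 note: multidrug resistant small cell line overexpressing MRP-1 efflux transporter; 100% = mean luminescence of untreated control wells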
HUVEC inhibit = human endothelial cell proliferation inhibition. HUVEC proliferation, CellTiter-Glo luminescence, 72 h; hits give low values. viability, % at 10 µM (by protocol). 86,000 tested, 1.1% active. AID 648;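 active = viability at or below 30%; inactive = viability above 30%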;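 note: 100% = median luminescence of DMSO-only cell control wells on each plate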
Fibroblast inh = blocks proliferation of human lung fibroblasts; AID 719; LL 47 human lung fibroblast viability, ATP luminescence; hits give low values; viability, % at 10 µM; 85,000 tested, 1.1% active;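 active = viability at or below 50% in the single dose screen; inactive = viability above 50%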;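 note: compound exposure lasted 72 h before the ATP readout; 100% = median luminescence of untreated cell-only wells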
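Benchmarks: Cell-only wells, no compound | Test system: LL 47 human lung fibroblasts, passage 12 or lower | Input: 1,150 cells/well | Measured by: CellTiter-Glo luminescence measuring cellular ATP | Medium: IMEM, 15% FBS supplement | Schedule: Overnight attachment after seeding, then 72 h compound exposure at 37 °C | Doses: Compound addition at 0.1% DMSO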
bCat KO growth = beta-catenin-lacking colon tumor cell growth suppression. 140,000 tested, 1.5% active. AID 818. viability, % at 10 µM. HCT116 beta-catenin knockout viability, CellTiter-Glo, 60 h; hits give low values;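 active = viability at or under a set limit, the compound median less 4 SD, cut at about 6% in these data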;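 note: 0% = Hyamine 1622 control at 20 µM and 100% = untreated cell control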
* marks the source's active call; other numbers are inactive results; / = no result shown. Only a selection was taken, and hits are over-represented in it overall.

SMILES | PTEN del growth | Phagocyt inh | H69AR growth 86K | HUVEC inhibit | Fibroblast inh | bCat KO growth
Cc1ccc(S(=O)(=O)N2CCCN(S(=O)(=O)c3ccc(C(F)(F)F)cc3)CC2)cc1 | 18.0 | -0.2 | 48.4 | 60.0 | 49.3* | 10.1
COc1ccc(-n2ncc3c(SCC(=O)N4CCN(c5ccccc5OC)CC4)ncnc32)cc1 | 43.2 | / | 23.3* | 58.2 | 95.6 | 60.1
CCOc1ccc(N=CC2=C(O)CC(C)(C)CC2=O)cc1 | 96.5 | -1.2 | 39.8* | 75.7 | 93.2 | 90.8
Cc1ccc(S(=O)(=O)N2CCCN(S(=O)(=O)c3ccc4c(c3)OCCO4)CC2)cc1 | 91.8 | 0.3 | 32.1* | 94.9 | 92.8 | 106.9
CCOCCCNC(=O)C1CCN(S(=O)(=O)c2c(C)noc2/C=C\c2ccc(OC)cc2)CC1 | / | / | 37.1* | 79.9 | 93.8 | /
COc1ccc(NC(=O)/C(Cl)=C(/Cl)S(=O)(=O)Cc2ccccc2)cn1 | 3.0* | / | 1.9* | 124.9 | 4.7* | 4.5*
C=CCNC(=O)c1ccccc1NC(=O)c1ccc(Cl)c(S(=O)(=O)Nc2ccccc2)c1 | 35.7 | -1.8 | / | / | / | 44.1
O=C(CN(c1ccccc1F)S(=O)(=O)c1ccccc1)N1CCCCCC1 | 98.0 | / | 94.7 | 108.5 | 102.7 | 90.8
COc1cc2cc(C(=O)O)[nH]c2c(OC)c1OC | 106.7 | -0.2 | 96.8 | 96.9 | 99.8 | 105.1
O=C(CC12CC3CC(CC(C3)C1)C2)Nc1cccc2ncccc12 | 68.4 | -0.4 | 99.7 | 97.9 | 93.6 | 64.9
Cc1sc(NC(=O)c2cc(-c3ccc(Cl)cc3)nc3ccccc23)c(C(N)=O)c1C | 1.0* | 3.1 | / | / | / | 3.9*
CN(C)CCNC(=O)/C(=C/c1ccc(-c2cccc(Cl)c2)o1)NC(=O)c1ccccc1 | 1.6* | -6.1 | / | / | / | 1.6*
COc1ccc(Cl)cc1NC(=O)CN1C(=O)CCS(=O)(=O)c2ccccc21 | 83.3 | / | 28.9* | 100.7 | 100.8 | 85.4
COc1cccc(/C=N/Nc2snc(SC)c2C#N)c1O | 25.7 | -2.5 | 19.9* | 60.9 | 67.6 | 21.7
c1ccc(-c2ccc(-c3nc(-c4ccccn4)no3)cc2)cc1 | 56.0 | -0.6 | 34.1* | 43.5 | 42.4* | 55.1
Cc1ccc(CN(C(=O)c2cc(=O)c3cc(Cl)c(C)cc3o2)C2CCS(=O)(=O)C2)cc1 (centres undefined) | 65.7 | 1.2 | 26.4* | 77.8 | 81.7 | 67.8
C=CCn1c(SC(C)C(=O)NCc2ccc3c(c2)OCO3)nc2scc(-c3ccccc3)c2c1=O (centres undefined) | 66.3 | / | 33.6* | 74.0 | 94.5 | 80.8
Cc1ccc2nc(-c3sc4nc(C)cc(C)c4c3N)[nH]c2c1 | 83.0 | / | 15.0* | 42.5 | 95.3 | 77.9
Cc1cc2c(nc1C)CCCN2C[C@@H](C)O/N=C1/[C@H]2CCn3c(=O)n(-c4ccccc4)c(=O)n3[C@H]2[C@H](O)[C@@H]2O[C@H]12 | 68.9 | / | / | / | / | 62.1
CC(C)CNC(=O)c1cc2nc3c(c(C(F)(F)F)n2n1)CCc1ccccc1-3 | 98.4 | -1.0 | 78.2 | 125.3 | 107.2 | 111.5
CCOC(=O)c1cnc(-n2nc(C)cc2C)nc1N(CC)CC | 83.8 | -0.1 | 36.1* | 99.4 | 87.3 | 58.8
COc1ccc(C2C(C#N)=C(N)Oc3cc(O)ccc32)cc1OC (centres undefined) | 93.1 | -1.4 | 85.1 | 91.9 | 102.6 | 94.6
O=C(Oc1ccc(Cl)c2cccnc12)c1cccc([N+](=O)[O-])c1 | 22.5 | -6.0 | / | / | / | 26.2
Clc1ccccc1CN(Cc1ccccc1)c1ncnc2nc[nH]c12 | 100.5 | -1.7 | 35.6* | 87.3 | 91.2 | 94.7
CCOC(=O)C(NCCCCl)c1ccccc1 (centres undefined) | 95.4 | -1.0 | 94.8 | 106.2 | 100.3 | 91.1
SMILES | PTEN del growth | Phagocyt inh | H69AR growth 86K | HUVEC inhibit | Fibroblast inh | bCat KO growth
Cn1ncc(Cl)c1C(=O)N/N=C/c1ccccn1 | 100.0 | 3.2 | / | / | / | 98.5
CCC(=O)Nc1cccc(C(=O)/C=C/c2cc(Br)ccc2OC)c1 | 0.7* | 0.2 | / | / | / | 0.8*
O=C(/C=C/Nc1ccccc1Br)c1ccccn1 | 37.0 | 1.6 | 66.5 | 66.5 | 74.9 | 37.2
Cc1c(C(=O)Nc2ccc3oc(-c4cccnc4)nc3c2)oc2ccccc12 | 74.8 | / | 3.4* | 37.0 | 14.7* | 79.5
O=C(Oc1cccc2cccnc12)c1ccc2c(c1)OCCO2 | 2.5* | -2.5 | 29.1* | 99.6 | 3.2* | 4.8*
O=C(Nc1cc(N2CCOCC2)ncn1)NC1(C(F)(F)F)Oc2ccccc2O1 | 67.2 | / | 27.0* | 68.4 | 89.0 | 59.9
O=C(CSc1nc2ccccc2[nH]1)NCC1CCCO1 (centres undefined) | 99.1 | 3.8 | / | / | / | 96.9
COc1cc(C(=O)OCC(=O)Nc2cc(-c3cc(C)c(C)cc3C)nn2-c2ccccc2)cc(OC)c1OC | 65.1 | -14.6 | / | / | / | 66.5
CCOc1ccc2nc(-c3ccccc3)[nH]c2c1 | 15.9 | 3.8 | 24.0* | 57.9 | 54.1 | 12.3
COc1ccc(-c2nnc(SCc3ccccc3)n2N)cc1 | 102.0 | -1.4 | / | 94.8 | 101.2 | 104.4
O=[N+]([O-])c1ccc(/C=N/n2cnc3ccccc32)s1 | 3.0* | 1.6 | / | / | / | 2.4*
Cc1ccc(C(CC(=O)c2ccco2)SCCO)cc1 (centres undefined) | 4.8 | / | / | / | / | 5.5*
N#CC1=C(N)N(c2ccc(Br)cc2)C2=C(C(=O)CCC2)C1c1cccnc1 (centres undefined) | 86.1 | 6.5 | 82.9 | 88.6 | 92.0 | 82.8
Cc1cc(S(=O)(=O)Nc2cc(C)c(O)c(C)c2)c(C)s1 | 2.1* | / | 89.4 | 87.6 | 90.7 | 1.9*
CCCC(=O)Nc1ccc2c(c1)nc(CN1CCCC1)n2C | 107.6 | -0.5 | 97.8 | 98.2 | 99.7 | 97.3
Cc1ccc(OCc2nnc(SCc3nc4ccccc4[nH]3)n2Cc2ccco2)cc1 | 42.4 | -3.7 | 91.5 | 85.0 | 91.7 | 33.9
CCOc1ccc(S(=O)(=O)Nc2cc(OC)ccc2OC)cc1 | 8.6 | 1.1 | 22.9* | 49.7 | 100.1 | 14.1
Cc1cc(C)n(-c2nnc(C)n2/N=C/c2cc(Br)ccc2OCc2ccccc2)n1 | 9.5 | -0.3 | 25.6* | 40.6 | 67.4 | 9.4
COc1ccc(/C=C/C(=O)c2ccccc2)cc1Cn1nnc2ccccc21 | 2.8* | -7.9 | / | / | / | 2.9*
CCN(CC)C(=O)CNC(=O)Cc1ccc(Cl)cc1 | 101.3 | -2.0 | 100.0 | 95.3 | 101.7 | 98.4
Clc1ccc(-n2nnnc2-c2ccccc2)cc1 | 95.5 | -0.8 | 105.0 | 100.7 | 99.2 | 94.2
CN(CC(=O)Nn1cnnc1)S(=O)(=O)c1ccccc1 | 100.0 | -1.8 | 93.8 | 95.6 | 101.0 | 89.6
COC(=O)C1=CN(CC2CCCO2)C=C(C(=O)OC)C1c1cc(OC)c(OC)c(OC)c1 (centres undefined) | 100.7 | 0.2 | 100.6 | 94.9 | 98.7 | 89.8
CC(C)NC(=O)NC(=O)COc1ccc(Br)cc1Br | 98.3 | -1.4 | / | / | / | 89.2

High-throughput results (PubChem BioAssay)
